# Screens from PubChem.
# EP2 mod: modulators of human EP2 prostaglandin E2 receptor; induction, % at 25 µM; EP2-expressing cells, cAMP HTRF FRET, PGE2 co-stimulation; 260,000 tested, 0.83% active;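 active = compounds whose cAMP rise, as percent of the full-agonist control response, exceeds 60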;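 note: rat C6 glioma line stably carrying human EP2 under a CMV promoter; the protocol text gives 20 µM as final concentration; 100% = response of wells given 1 µM PGE2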
# Target sequence (P43116 whole entry, looked up): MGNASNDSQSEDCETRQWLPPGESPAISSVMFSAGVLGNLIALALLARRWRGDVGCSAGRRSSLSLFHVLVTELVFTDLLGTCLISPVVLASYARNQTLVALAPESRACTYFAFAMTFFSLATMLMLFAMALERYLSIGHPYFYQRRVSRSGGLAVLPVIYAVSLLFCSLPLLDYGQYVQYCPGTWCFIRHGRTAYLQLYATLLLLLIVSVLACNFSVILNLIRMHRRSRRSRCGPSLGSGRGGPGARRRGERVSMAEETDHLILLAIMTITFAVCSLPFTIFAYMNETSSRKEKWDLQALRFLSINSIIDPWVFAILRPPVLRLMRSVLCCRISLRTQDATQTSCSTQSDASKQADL
# NPY-Y1 antag: antagonists of human neuropeptide Y receptor Y1; HEK293-CNG Y1 cells, membrane potential fluorescence; NPY at EC95, then isoproterenol; inhibition, % at 3.6 µM; 200,000 tested, 1% active; AID 1040;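 active = inhibition above the campaign mean inhibition of all tested compounds plus 3 SD, cut at about 20% in these data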;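 note: 0% = DMSO wells given NPY plus isoproterenol and 100% = isoproterenol alone without NPY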
#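 Assay system: HEK293 Y1/CNG channel cell line; Doses: single compound dose of 3.6 µM, 0.4% DMSO; Timing: dye 3 h, compound 60 min room temperature, stimulation 45 min; Technique: Membrane-potential fluorescent dye readout; Measure: % inhibition of NPY effect.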
# NPY-Y2 PAM-ag: potentiators or agonists of human neuropeptide Y receptor Y2 | P49146 | activation, % at 3.6 µM | 220,000 tested, 0.45% active | AID 1359 | cells expressing NPY-Y2, potentiator/agonist read-out; in the data active = activation above about 27%;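 note: cells stimulated with NPY near EC25 plus isoproterenol at EC100; 0% = vehicle plus submaximal agonist and 100% = vehicle plus saturating agonist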
# NPY-Y2 antag: NPY-Y2 (human) receptor antagonism; P49146; NPY-Y2 expressing cells, antagonist mode; inhibition, % at 2.7 µM; 140,000 tested, 0.99% active; AID 793; in the data active = inhibition above about 17%;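 note: 0% = vehicle with agonist challenge and 100% = reference antagonist with challenge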
# EP2 antag: blocks the human prostaglandin E2 receptor EP2. C6 glioma cells expressing human EP2, cAMP TR-FRET; cells stimulated with saturating PGE2. inhibition, % at 25 µM. P43116. 260,000 tested, 0.52% active;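 active = percent inhibition above 40 after rounding to a whole number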;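 note: rat C6 glioma host cells with rolipram phosphodiesterase inhibitor present; the protocol text gives 20 µM as final concentration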
# NPY1 pot ag: potentiators or agonists of human neuropeptide Y receptor Y1; P25929; AID 1304; 220,000 tested, 0.37% active; NPY-Y1 expressing cells, potentiator/agonist activation; activation, % at 3.6 µM; in the data active = activation above about 33%, passing the limit was not always enough;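 note: cells stimulated with NPY at EC10 then isoproterenol at EC100; 0% = low agonist plus stimulus and 100% = saturating agonist plus stimulus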
# EP2 confirm: EP2 receptor cAMP induction, counter-screens negative; shares compounds with EP2 mod; C6 glioma EP2 cells, cAMP HTRF induction; plus low (about EC15) PGE2 agonist; calls only at 20 µM (by protocol); 1,300 tested, 47% active; AID 1080;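 active = cAMP induction above 50% in the main assay while under 30% in all four parallel counter assays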;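 note: rat C6 glioma cells stably expressing human EP2 receptor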
# * = called active by the depositor; i = inactive; . = no result shown; + = active, no number; ! = not confirmed by another sample. This is a sample that favours compounds with a hit; in the whole collection about 2.8% have one here.
SMILES,EP2 mod,NPY-Y1 antag,NPY-Y2 PAM-ag,NPY-Y2 antag,EP2 antag,NPY1 pot ag,EP2 confirm
Cc1nc(C)c(C(=O)N[C@H](C)Cn2nnc3ccccc32)o1,21.1,.,.,.,.,.,.
CC(=O)CSc1nc(-c2cccs2)c(C#N)c(=O)[nH]1,67.6*,-0.3,3.5,.,16.5,-16.6,i
Cc1cc2ccccc2c(=O)n1CC(=O)N1CCN(c2cccc(Cl)c2)CC1,-4.5,0.1,11.9,3.5,10.9,21.0,.
O=S(=O)(C=C(c1ccccc1)c1ccccc1)c1ccccc1,76.7*,4.1,-4.1,6.7,13.7,4.2,+
Cc1ccc(-c2nn3c(C)nnc3s2)cc1NCc1c(F)cccc1Cl,66.1*,-0.8,7.7,3.1,18.9,-12.6,i
CSc1nc(Oc2ccccc2)c2sccc2n1,66.3*,5.5,-4.0,7.8,5.6,1.8,+
COc1ccc(NC(=O)CSc2nc3c(C)cccc3cc2C#N)cc1,25.2,.,.,.,7.9,.,.
CCCCn1c(=O)c2ccccc2c2ccccc2c1=O,82.4*,9.2,-16.6,6.0,9.2,-16.5,+
Cc1ccc(C2CC2c2n[nH]c(=S)n2-c2ccc(Cl)cc2)cc1 (centres undefined),53.2,0.3,-4.7,2.3,5.8,-4.7,i
c1ccc(-c2cc(-c3ccncc3)nc3ccc4ccccc4c23)cc1,98.6*,-3.1,1.8,0.9,4.8,5.7,+
COC(=O)c1cc(-c2ccc(OC)cc2)nc2ccccc12,-0.5,.,.,.,12.8,.,.
Cc1nn(C)cc1S(=O)(=O)Nc1cccc(-c2ccc(F)cc2)c1,-29.0,.,.,.,7.9,.,.
COCC(=O)Nc1sc2c(c1C(=O)OC)CCC(C)C2 (centres undefined),70.3*!,2.5,-0.2,2.6,8.2,7.5,i
Cc1sc(NC(=O)Cc2ccc3c(c2)OCO3)nc1-c1ccc2c(c1)CCN2C(=O)c1cccc(F)c1,72.1*,1.5,-3.3,-0.7,5.5,6.4,i
O=C(O)CCCN=C1NC(=O)CC(=O)N1,-5.2,.,.,.,15.0,.,.
CCn1c(=S)[nH]c2c(c1=O)C(C)(C)Cc1ccccc1-2,66.4*,7.9,0.0,.,21.5,-7.3,i
O=C(Nc1ccccc1Sc1ccccc1)c1ccc(F)cc1,72.1*,4.2,2.0,6.5,2.5,-23.5,+
O=C(N/N=C/c1ccc[nH]1)c1ccccc1OCc1ccccc1Cl,65.8*,3.2,-4.5,.,8.5,-19.6,+
O=C(/C=C/c1cccc([N+](=O)[O-])c1)NCCc1ccc(F)cc1,-78.5,2.5,7.2,8.8,13.1,-7.2,.
CCOC(=O)c1sc2nc3c(SCC(=O)O)cc(C(=O)c4ccccc4O)cn3c(=O)c2c1C,53.8,-0.6,-10.4,.,1.2,-5.0,.
Cc1cc(O)c(C=O)c2c1C(=O)Oc1c(C)c(O)c3c(c1O2)C(O)OC3=O (centres undefined),50.7,.,.,.,13.4,.,i
CC(C)c1nnc(NS(=O)(=O)c2ccc(F)cc2)s1,-25.5,.,.,.,18.9,.,.
CCOc1nc(C)cc(C)c1S(=O)(=O)c1ccc(Cl)cc1,80.8*,4.9,-4.8,.,3.6,-7.4,+
CCOC(=O)c1c(NC(=O)c2cccs2)sc2c1CCCC2,55.5,1.3,-14.0,2.9,18.3,-18.8,i
Cc1oc(-c2ccccc2)cc1C(=O)Nc1cccc(/C=C/C(=O)O)c1,91.6*,12.1,-24.7,.,9.5,-8.5,+
SMILES,EP2 mod,NPY-Y1 antag,NPY-Y2 PAM-ag,NPY-Y2 antag,EP2 antag,NPY1 pot ag,EP2 confirm
Cn1cccc1/C=C1\CC(C(C)(C)C)C/C(=C\c2cccn2C)C1=O (centres undefined),70.7*,-1.1,-3.2,-1.5,3.5,-2.6,+
CCCNC[C@H](O)COc1ccccc1C(=O)CCc1ccccc1,13.6,.,.,.,12.5,.,.
O=C1CC(c2ccc(Br)cc2)NC(c2ccc(Br)cc2)C1c1ccccc1 (centres undefined),26.2,-0.3,11.5,7.5,10.3,-0.4,.
Cc1ccc(Cl)cc1NC(=S)N(Cc1ccco1)C(C)c1cccs1 (centres undefined),63.2*,11.9,-0.5,.,4.9,-12.6,i
COc1ccc(N2CCN(C(=O)CN(c3cc(OC)ccc3OC)S(C)(=O)=O)CC2)cc1,5.0,.,.,.,5.5,.,.
Cc1ccccc1N/C(N)=N/c1nc(C(F)(F)F)cc(=O)[nH]1,-43.2,.,.,.,8.0,.,.
COCCCNC(=O)c1nc2c(nnn2Cc2ccc(C)cc2)c(=O)[nH]1,9.1,.,.,.,6.3,.,.
O=C(NC1CCCC1)C(c1ccccc1)N(Cc1cccs1)C(=O)c1ccco1 (centres undefined),12.2,.,.,.,13.0,.,.
COc1ccccc1CN(C)CC(=O)Nc1ccccc1-c1ccccc1,70.7*,14.7,-9.1,.,8.0,1.9,+
N#CCCSc1ncnc2c1oc1ccccc12,66.3*,12.3,5.6,1.8,8.7,14.3,i
O=C(Nc1ccccc1Oc1ccccc1)c1ccc(Br)o1,63.8*,3.0,-10.9,7.6,19.8,-18.7,+
CC(C)c1nc2ccccc2c2nn(CC(=O)N(C)C3CCCCC3)c(=O)n12,-103.6,.,.,.,8.0,.,.
C=CCSc1nc(Oc2ccccc2)c2sccc2n1,69.3*,4.0,5.4,5.3,8.2,13.4,i
C=C(C)COc1ccc2c(c1)CC[C@@H]1[C@H]3C/C(=N/O)C(=O)[C@]3(C)CC[C@@H]21,63.1*,.,.,.,30.1,.,i
CC1CC(C)CN(C(=O)C2(NC(=O)Nc3ccc(F)cc3F)CCCCC2)C1 (centres undefined),-31.2,.,.,.,13.0,.,.
COc1ccc(N2C(=O)N(Cc3ccc(C)cc3)c3ccccc3S2(=O)=O)cc1,78.7*,-2.2,8.8,.,3.8,23.6,+
O=C(c1ccccc1)C1CN(Cc2ccccc2)CCC1(O)c1ccccc1 (centres undefined),76.0*,-7.8,-9.3,.,7.1,14.8,i
CC(C)OC(=O)c1c(NC(=O)CCn2nnc3ccccc32)sc2c1CCCC2,53.5,6.6,-4.1,4.7,10.8,2.9,i
CCc1nc(SCC(=O)Nc2nc(-c3ccc(OC)cc3)cs2)c2ccccc2n1,36.9,.,.,.,10.3,.,.
Cc1cccc(-c2nc(=S)c3c(n2Cc2ccco2)CCCC3)c1,65.8*,24.9*,-1.4,21.9*,6.8,1.0,i
CCC(c1nnnn1Cc1ccco1)N(Cc1cc2cc(C)cc(C)c2[nH]c1=O)CC1CCCO1 (centres undefined),82.4*,19.3,-1.8,12.0,12.6,-9.6,i
CO/N=C/C(=N\Nc1ccccc1)C(=O)c1ccccc1,84.3*,14.2,-2.2,.,2.0,2.6,+
CCOC(=O)c1c(NC(=O)c2cccs2)sc2c1CCN(C(=O)OCC)C2,51.9,14.3,-7.0,2.4,13.5,-38.8,+
CS(=O)(=O)N1CCc2cc(C(=O)Nc3ccc4ccccc4c3)ccc21,-94.3,.,.,.,20.9,.,.
COc1cc2cc(Br)cc(Br)c2nc1C,77.7*,8.2,-7.4,2.9,14.2,-20.3,i
Cc1cc(-c2nnc(SCC(=O)N3CCCC3)o2)no1,-2.2,.,.,.,6.0,.,.
